Published values gathered from unrelated publications.
Protocols differ between the studies behind these lines.
KIT: Mast/stem cell growth factor receptor Kit (KIT, Homo sapiens, UniProt P10721)
KIT D816V: Mast/stem cell growth factor receptor Kit (KIT, Homo sapiens, UniProt P10721, D816V)

SMILES	target	observed	action	method	concentration	quantity	result
Cn1cc(-c2cc(F)cc(N3CCn4c(cc5c4CCCC5)C3=O)c2CO)cc(Nc2ccc(N3CCN(C4COC4)CC3)cn2)c1=O	KIT	enzyme activity	inhibitor	–	0.1 µM	inhibition	5%
COc1ncccc1-c1cnn2ccc(N3CCN(C(=O)OC(C)C)CC3)nc12	KIT	binding	–	competition with immobilised ligand	1 µM	remaining binding	84%
Nc1ncc(-c2nc(N3CCOCC3)nc(N3CCOCC3)n2)c(C(F)F)n1	KIT D816V	binding	–	competition with immobilised ligand	10 µM	remaining binding	58%
Cc1nn(C)cc1-c1nc2c(N3CCN(Cc4ccc(Cl)cc4)CC3)c(Cl)cnc2[nH]1	KIT D816V	binding	–	competition with immobilised ligand	1 µM	remaining binding	9.2%
C=CC(=O)Nc1cccc(CN2C(=O)N(c3c(Cl)c(OC)cc(OC)c3Cl)Cc3cnc(NCCCCN(CC)CC)nc32)c1	KIT	binding	–	competition with immobilised ligand	10 µM	remaining binding	1.2%
Cn1cc(-c2cccc(N3CCc4c(sc5c4CC(C)(C)C5)C3=O)c2CO)cc(Nc2ccncn2)c1=O	KIT	enzyme activity	inhibitor	–	1 µM	inhibition	-11%
C#Cc1n[nH]c2c(-c3cn([C@@H](C)c4ccccc4)c(=O)[nH]c3=O)cc(F)cc12	KIT	enzyme activity	inhibitor	–	0.1 µM	inhibition	0.1%
COCc1c(-c2cc3cc(C)cc(OC)c3s2)c2c(N)ncnn2c1CN1CCNC(=O)C1	Mast/stem cell growth factor receptor Kit (KIT, Homo sapiens, UniProt P10721, L576P)	cell-free assay	–	competition with immobilised ligand	1 µM	inhibition	93.1%
Cn1cncc1[C@@](O)(COc1ccc(C#N)cc1-c1ccc(OC(F)(F)F)cc1)c1ccc(C#N)cc1	Mast/stem cell growth factor receptor Kit (KIT, Homo sapiens, UniProt P10721, A829P)	cell-free assay	–	competition with immobilised ligand	1 µM	remaining binding	100%
O=c1[nH]c2ccccc2n1C1CCN(Cc2ccc(-c3[nH]c4cc5ncnc5cc4nc3-c3ccccc3)cc2)CC1	KIT	cell-free assay	–	–	0.5 µM	remaining signal	91.7%
C#Cc1n[nH]c2c(-c3cn(C(C)c4ccccn4)c(=O)[nH]c3=O)cc(F)cc12 (centres unmarked)	KIT	enzyme activity	inhibitor	–	1 µM	inhibition	-6.3%
